Data as given in ChEMBL document CHEMBL1649151, “Urinary bactericidal activity of Doripenem versus that of levofloxacin in patients with complicated urinary tract infections or pyelonephritis” (Antimicrob Agents Chemother, 2009).
In brackets after ≈: the same amount, converted by molar mass.

Legend:
[1] = system: Escherichia coli; test: Antimicrobial activity against Escherichia coli 1889646 B-F isolated from patient with pyelonephritis assessed as >3-log reduction in urinary bacterial titer after 20 hrs; format: functional, Urine
Procedure, shortened: (§1)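 Urine was collected on day 3 of i.v. therapy (steady state) over 4-h intervals from infusion start (0–4 to 20–24 h), stored at –80°C and sterile filtered. It was serially diluted twofold (1:0 up to 1:131,072) in the patient's own pre-dose drug-free urine. Microdilution used a final inoculum of 1.0 x 10^6 to 9.5 x 10^6 CFU/ml, incubated 18 h at 37°C in air. 10 µl was subcultured onto 5% blood Columbia agar for 24 h at 37°C. The bactericidal endpoint was >99.9% (>3-log) kill, reported as a reciprocal titer.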

[2] = system: Enterococcus faecalis; test: Antimicrobial activity against Enterococcus faecalis 2215770 B-T isolated from patient with pyelonephritis assessed as >3-log reduction in urinary bacterial titer after 16 hrs; format: functional, Urine
Procedure, shortened: (§2)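 Urine was collected before dosing and on day 3 of i.v. therapy (steady state), in 4-h intervals from infusion start (0–4 to 20–24 h), stored at −80°C and sterile filtered. It was serially diluted twofold (1:0 to 1:131,072) in the patient's drug-free pre-dose urine. Microdilution used an inoculum of 1.0 x 10^6–9.5 x 10^6 CFU/ml, incubated 18 h at 37°C, then subcultured 24 h on blood agar. The endpoint was >99.9% kill, reported as reciprocal titer.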

[3] = system: Staphylococcus haemolyticus; test: Antimicrobial activity against Staphylococcus haemolyticus 1949819 B-M isolated from patient with pyelonephritis assessed as >3-log reduction in urinary bacterial titer after 16 hrs; format: functional, Urine
[4] = system: Escherichia coli; test: Antimicrobial activity against Escherichia coli 1889646 B-F isolated from patient with pyelonephritis assessed as >3-log reduction in urinary bacterial titer after 12 hrs; format: functional, Urine; procedure, shortened: as §1
[5] = system: Escherichia coli; test: Antimicrobial activity against Escherichia coli 2297257 B-W isolated from patient with pyelonephritis by Etest; format: functional
[6] = system: Escherichia coli; test: Antimicrobial activity against Escherichia coli 1949826 B-L isolated from patient with pyelonephritis assessed as >3-log reduction in urinary bacterial titer after 8 hrs; format: functional, Urine
Procedure, shortened: (§3)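 Patient urine was collected on day 3 of i.v. therapy (steady state) over 4-h intervals after infusion start, stored at –80°C, and sterile filtered. It was twofold serially diluted (1:0 to 1:131,072) in the patient's own pre-dose drug-free urine, inoculated to 1.0 x 10^6–9.5 x 10^6 CFU/ml, and incubated for 18 h at 37°C. Subcultures were grown on blood agar for 24 h. The UBT is the reciprocal of the highest dilution giving >99.9% kill.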

[7] = system: Escherichia coli; test: Antimicrobial activity against Escherichia coli 1889646 B-F isolated from patient with pyelonephritis assessed as >3-log reduction in urinary bacterial titer after 8 hrs; format: functional, Urine; procedure, shortened: as §1
[8] = system: Escherichia coli; test: Antimicrobial activity against Escherichia coli 1889645 B-I isolated from patient with pyelonephritis assessed as >3-log reduction in urinary bacterial titer after 4 hrs; format: functional, Urine; procedure, shortened: as §1
[9] = T>MIC in Prevotella spp.-infected patient at 250 to 1000 mg/kg administered every 8 hrs; format: functional; settings: dose mg/kg 250-1000; pooled result: one value given for 10 cell lines, strains, targets or settings
[10] = system: Escherichia coli; test: Antimicrobial activity against Escherichia coli 1949826 B-L isolated from patient with pyelonephritis assessed as >3-log reduction in urinary bacterial titer after 24 hrs; format: functional, Urine; procedure, shortened: as §3
[11] = system: Escherichia coli; test: Antimicrobial activity against Escherichia coli 2062717 B-P isolated from patient with pyelonephritis assessed as >3-log reduction in urinary bacterial titer after 20 hrs; format: functional, Urine
[12] = system: Escherichia coli; test: Antimicrobial activity against Escherichia coli 2297257 B-W isolated from patient with pyelonephritis assessed as urinary bactericidal titer
[13] = system: Enterococcus faecalis; test: Antimicrobial activity against Enterococcus faecalis 2297262-10 B-V isolated from patient with pyelonephritis assessed as >3-log reduction in urinary bacterial titer after 4 hrs; format: functional, Urine; procedure, shortened: as §2
[14] = system: Enterococcus faecalis; test: Antimicrobial activity against Enterococcus faecalis 2215767-10 B-S isolated from patient with pyelonephritis assessed as >3-log reduction in urinary bacterial titer after 20 hrs; format: functional, Urine; procedure, shortened: as §2
[15] = system: Enterococcus faecalis; test: Antimicrobial activity against Enterococcus faecalis 2297262-10 B-V isolated from patient with pyelonephritis assessed as >3-log reduction in urinary bacterial titer after 20 hrs; format: functional, Urine; procedure, shortened: as §2
[16] = system: Serratia marcescens; test: Antimicrobial activity against Serratia marcescens 2297260 B-U isolated from patient with pyelonephritis assessed as >3-log reduction in urinary bacterial titer after 16 hrs; format: functional, Urine
[17] = system: Staphylococcus epidermidis; test: Antimicrobial activity against Staphylococcus epidermidis 2297262-9 B-V isolated from patient with pyelonephritis assessed as >3-log reduction in urinary bacterial titer after 16 hrs; format: functional, Urine
[18] = system: Staphylococcus aureus; test: Antimicrobial activity against Staphylococcus aureus 1889640 A-Z isolated from patient with pyelonephritis assessed as >3-log reduction in urinary bacterial titer after 12 hrs; format: functional, Urine
[19] = system: Escherichia coli; test: Antimicrobial activity against Escherichia coli 2062716 B-R isolated from patient with pyelonephritis assessed as >3-log reduction in urinary bacterial titer after 12 hrs; format: functional, Urine; procedure, shortened: as §3
[20] = system: Escherichia coli; test: Antimicrobial activity against Escherichia coli 1889647 B-H isolated from patient with pyelonephritis assessed as >3-log reduction in urinary bacterial titer after 12 hrs; format: functional, Urine; procedure, shortened: as §1
[21] = system: Escherichia coli; test: Antimicrobial activity against Escherichia coli 1780064 A-X isolated from patient with pyelonephritis by Etest; format: functional
[22] = system: Escherichia coli; test: Antimicrobial activity against Escherichia coli 1655646 A-Y isolated from patient with pyelonephritis by Etest; format: functional
[23] = system: Staphylococcus aureus; test: Antimicrobial activity against Staphylococcus aureus 2215767-9 B-S isolated from patient with pyelonephritis by Etest; format: functional
[24] = system: Escherichia coli; test: Antimicrobial activity against Escherichia coli 1780064 A-X isolated from patient with pyelonephritis assessed as >3-log reduction in urinary bacterial titer after 12 hrs; format: functional, Urine; procedure, shortened: as §2
[25] = system: Enterococcus faecalis; test: Antimicrobial activity against Enterococcus faecalis 2215767-10 B-S isolated from patient with pyelonephritis assessed as >3-log reduction in urinary bacterial titer after 12 hrs; format: functional, Urine; procedure, shortened: as §2
[26] = system: Staphylococcus epidermidis; test: Antimicrobial activity against Staphylococcus epidermidis 1949822 B-J isolated from patient with pyelonephritis assessed as >3-log reduction in urinary bacterial titer after 8 hrs; format: functional, Urine
[27] = system: Escherichia coli; test: Antimicrobial activity against Escherichia coli 1889647 B-H isolated from patient with pyelonephritis assessed as >3-log reduction in urinary bacterial titer after 8 hrs; format: functional, Urine; procedure, shortened: as §1
[28] = system: Escherichia coli; test: Antimicrobial activity against Escherichia coli 1780064 A-X isolated from patient with pyelonephritis assessed as >3-log reduction in urinary bacterial titer after 8 hrs; format: functional, Urine; procedure, shortened: as §1
[29] = system: Pseudomonas aeruginosa; test: Antimicrobial activity against Pseudomonas aeruginosa 1821383 B-E isolated from patient with pyelonephritis assessed as >3-log reduction in urinary bacterial titer after 4 hrs; format: functional, Urine
[30] = system: Escherichia coli; test: Antimicrobial activity against Escherichia coli 2062716 B-R isolated from patient with pyelonephritis assessed as >3-log reduction in urinary bacterial titer after 24 hrs; format: functional, Urine; procedure, shortened: as §3
[31] = system: Escherichia coli; test: Antimicrobial activity against Escherichia coli 1821386 B-D isolated from patient with pyelonephritis assessed as >3-log reduction in urinary bacterial titer after 24 hrs; format: functional, Urine; procedure, shortened: as §1
[32] = system: Enterococcus faecalis; test: Antimicrobial activity against Enterococcus faecalis 2297262-10 B-V isolated from patient with pyelonephritis assessed as >3-log reduction in urinary bacterial titer after 24 hrs; format: functional, Urine; procedure, shortened: as §2
[33] = system: Escherichia coli; test: Antimicrobial activity against Escherichia coli 2062716 B-R isolated from patient with pyelonephritis assessed as >3-log reduction in urinary bacterial titer after 20 hrs; format: functional, Urine; procedure, shortened: as §3

With `C[C@@H](O)[C@H]1C(=O)N2C(C(=O)O)=C(S[C@@H]3CN[C@H](CNS(N)(=O)=O)C3)[C@H](C)[C@H]12` [DORIPENEM] the urinary bactericidal titer [1] was 65500, the urinary bactericidal titer [2] was 512 reciprocal titer and the urinary bactericidal titer [3] was 128 reciprocal titer. For the same compound, the urinary bactericidal titer [4] was 32800 reciprocal titer, the MIC [5] was 0.015 µg/mL (≈ 0.0357 µM) and the urinary bactericidal titer [6] was 32800 reciprocal titer. The urinary bactericidal titer [7] was 32800 reciprocal titer, the urinary bactericidal titer [8] was 65500 reciprocal titer and the “fT>MIC” value [9] was 35%. For the same compound, the urinary bactericidal titer [10] was 16400 reciprocal titer, the urinary bactericidal titer [11] was 32800 reciprocal titer and the urinary bactericidal titer [12] was 4096 reciprocal titer.

Work on `C[C@H]1COc2c(N3CCN(C)CC3)c(F)cc3c(=O)c(C(=O)O)cn1c23.C[C@H]1COc2c(N3CCN(C)CC3)c(F)cc3c(=O)c(C(=O)O)cn1c23.O` [LEVOFLOXACIN] yielded a Time [13] of 0 h, a Time [14] of 0 h and a Time [15] of 0 h. It also gave a urinary bactericidal titer [16] of 128 reciprocal titer, a urinary bactericidal titer [17] of 2 reciprocal titer and a urinary bactericidal titer [18] of 128 reciprocal titer. For the same compound, the urinary bactericidal titer [19] was 512 reciprocal titer, the urinary bactericidal titer [20] was 512 reciprocal titer and the MIC [21] was 0.047 µg/mL. For the same compound, the MIC [22] was 0.047 µg/mL, the MIC [23] was greater than 32 µg/mL and the urinary bactericidal titer [24] was 256 reciprocal titer. It also gave a urinary bactericidal titer [25] of 1 reciprocal titer, a urinary bactericidal titer [26] of 4 reciprocal titer and a urinary bactericidal titer [27] of 2048 reciprocal titer. For the same compound, the urinary bactericidal titer [28] was 512 reciprocal titer, the urinary bactericidal titer [29] was 32 reciprocal titer and the urinary bactericidal titer [30] was 64 reciprocal titer. For the same compound, the urinary bactericidal titer [31] was 2048 reciprocal titer, the Time [32] was 0 h and the urinary bactericidal titer [33] was 128 reciprocal titer.
